# Measured values taken from publication PMC11370311 (Cell reports, 2024).
# Tests used:
# [1] = tested on: GST-SART3(HAT) (N + C); experiment: Biotinylated GAR peptide pull-down of GST-SART3; assay type: binding; details: 2 μg GST-tagged protein, 1h at 4°C, western blot, repeated three times
# In short: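 Streptavidin beads loaded with biotinylated GAR peptides (1 h, 4°C, rocking): fibrillarin unmethylated, ADMA or SDMA; coilin unmethylated, or SDMA at Arg 1–3 or 3–5. After 3 washes in mild lysis buffer (10 mM Tris/Cl pH 7.5, 0.5 mM EDTA, 0.5% NP-40), beads took 2 μg GST protein for 1 h at 4°C with rocking. Coilin pull-downs also ran in RIPA. Bound protein was eluted and read by western blot.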
# [2] = tested on: interaction between GFP-SART3 and endogenous fibrillarin; experiment: Co-IP of GFP-SART3 with endogenous fibrillarin; assay type: cell-based, human; details: HEK293T; 3 days; 10uM EPZ015666 or 1uM MS023; IP/western blot
# In short: (§1)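 HEK293T cells were grown at 37°C in DMEM with 10% FBS and 1% antibiotic-antimycotic, then transfected at 80% confluence using lipofectamine 2000. They were treated with 10uM EPZ015666 (PRMT5) or 1uM MS023 (PRMT1) for 3 days. Lysates were made in mild buffer (10mM Tris pH 7.5, 150mM NaCl, 0.5mM EDTA, 0.5% NP-40, protease inhibitors). Anti-GFP on Protein A/G beads was incubated with lysate 2 h at 4°C, then SDS-PAGE, PVDF, ECL western.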
# [3] = tested on: interaction between GFP-SART3 and endogenous coilin; experiment: Co-IP of GFP-SART3 with endogenous coilin; assay type: cell-based, human; details: HEK293T; 3 days; 10uM EPZ015666 or 1uM MS023; IP/western blot
# In short: as §1
# [4] = tested on: SND1; experiment: GFP-Trap IP-MS of GFP-RMET; assay type: cell-based, human; details: HEK293T, with vs without AdOx, 3 days, label-free MS
# In short: (§2)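 HEK293T cells at 80% confluence were transfected with GFP-RMET using lipofectamine 2000. Half the cells got 25uM AdOx for 3 days. Lysis was in mild buffer (10 mM Tris/Cl pH 7.5, 150 mM NaCl, 0.5 mM EDTA, 0.5% NP-40) with protease inhibitors, then sonication and clearing. GFP-trap agarose ran 2 h at 4°C, followed by washing, elution, gel and LC-MS. Peptide counts per protein were taken at 1% protein FDR, 2 peptides minimum, and 0.1% peptide FDR.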
# [5] = tested on: SMN; experiment: GFP-Trap IP-MS of GFP-RMET; assay type: cell-based, human; details: HEK293T, with vs without AdOx, 3 days, label-free MS
# In short: as §2
# [6] = tested on: PRMT1; experiment: GFP-Trap IP-MS of GFP-RMET; assay type: cell-based, human; details: HEK293T, AdOx-treated, 3 days, label-free MS
# In short: (§3)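 HEK293T cells were transfected with GFP-RMET; half were treated with 25uM AdOx for 3 days. Cells were lysed in mild NP-40 buffer with protease inhibitors and sonicated, and cleared lysate was captured on GFP-trap agarose 2 h at 4°C. Eluates were gel-separated and the excised bands analysed by nanoLC-MS/MS on an Orbitrap Fusion. Sequest HT searching used 10 ppm MS and 0.6 Da MS/MS tolerance, with 1% protein FDR (2 peptides) and 0.1% peptide FDR. Peptide counts per protein were reported.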
# [7] = tested on: PRMT5; experiment: GFP-Trap IP-MS of GFP-RMET; assay type: cell-based, human; details: HEK293T, AdOx-treated, 3 days, label-free MS
# In short: as §3
# [8] = tested on: MEP50; experiment: GFP-Trap IP-MS of GFP-RMET; assay type: cell-based, human; details: HEK293T, AdOx-treated, 3 days, label-free MS
# In short: as §3
# [9] = tested on: RIOK1; experiment: GFP-Trap IP-MS of GFP-RMET; assay type: cell-based, human; details: HEK293T, AdOx-treated, 3 days, label-free MS
# In short: as §3
# [10] = tested on: interaction between SART3 and the representative spliceosomal proteins; experiment: Co-IP of GFP-SART3 with representative spliceosomal proteins; assay type: cell-based, human; details: HeLa, 10uM EPZ015666, 3 days, IP/western blot
# In short: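 HeLa SART3-KO clones were made by lentiCRISPRv2 and blasticidin 10 μg/mL, then single-cell cloned. They were restored by lentiviral GFP-SART3 (WT, Y112A or W377A) with puromycin 2 μg/mL selection. Lysates in mild NP-40 buffer were incubated with anti-GFP on Protein A/G beads, 2 h at 4°C, washed three times and boiled. Partners were detected by SDS-PAGE/PVDF western with HRP secondary and ECL on X-ray film.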
compound,measurement,setting,value
GGRGRGGGFRGRGRGGGG-Biotin [unmethylated],pull-down of GST-SART3(HAT) by fibrillarin GAR peptide,"[1]; biotinylated fibrillarin GAR peptides, streptavidin beads, mild buffer (150 mM NaCl)",only the SDMA-modified peptide pulled down GST-SART3(HAT)
CC(C)Oc1ccc(-c2c[nH]cc2CN(C)CCN)cc1 [MS023],interaction between GFP-SART3 and endogenous fibrillarin,[2],this reduced interaction was not observed
same,interaction between GFP-SART3 and endogenous coilin,[3],this reduced interaction was not observed
Nc1ncnc2c1ncn2C(C=O)OC(C=O)CO (stereo not shown) [AdOx],enrichment of SND1 as RMET binder,[4],"selectively enriched as RMET binders, exclusively in cells that were not treated with AdOx"
same,enrichment of SMN as RMET binder,[5],"selectively enriched as RMET binders, exclusively in cells that were not treated with AdOx"
same,enrichment of PRMT1 with RMET,[6],relatively enriched
same,enrichment of PRMT5 with RMET,[7],relatively enriched
same,enrichment of MEP50 with RMET,[8],relatively enriched
same,enrichment of RIOK1 with RMET,[9],relatively enriched
Biotin-AKGRGMRG[Rme2s]G[Rme2s]G[Rme2s]GHP-Amide,binding of coilin GAR peptide to GST-SART3(HAT),"[1]; biotinylated coilin GAR peptides, mild buffer (300 mM NaCl)",strong interaction
O=C(NC[C@H](O)CN1CCc2ccccc2C1)c1cc(NC2COC2)ncn1 [EPZ015666],interaction between GFP-SART3 and endogenous fibrillarin,[2],reduced the interaction
same,interaction between GFP-SART3 and endogenous coilin,[3],reduced the interaction
same,interaction between SART3 and representative spliceosomal proteins,[10],inhibits the interaction
